Consider 48 sequences from the EternaBench riboswitch data.

The test system of this data set is MS2 coat protein. The experiment in a line: apparent Kd, MS2 coat protein; higher = weaker binding; RNA-MaP array; FMN 200 µM where present. The gist of the method: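 Designs were transcribed by stalled E. coli RNA polymerase on Illumina sequencing-chip clusters. They were titrated with SNAP-549-labelled MS2 coat protein from 0.7 or 1.5 nM, doubling to 3 µM, without and then with constant ligand. Buffer: 100 mM Tris-HCl pH 7.5, 80 mM KCl, 4 mM MgCl2, BSA, DTT, yeast tRNA, Tween-20. Green signal was normalised to red-channel RNA signal and control-cluster median Fmax. Apparent Kd is the median of filtered per-cluster binding-curve fits.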

[1] abbreviates: designed as: OFF switch for flavin mononucleotide, no ligand.
Where [2] appears, read: ligand present: flavin mononucleotide, designed as: OFF switch for flavin mononucleotide.
[3] abbreviates: designed as: ON switch for flavin mononucleotide, no ligand.
The mark [4] stands for this setting: ligand present: flavin mononucleotide, designed as: ON switch for flavin mononucleotide.

The term apparent Kd denotes a dissociation constant that holds for the conditions of the assay. As to “UUAUAAAGUGUGAGGAUAUGCUGGUCCUUAGAUCAGCAGAAGGCACAUGAGGAUCACCCAUGUAAUAUAUUUUU”, the “apparent Kd” value runs as follows: under setting [1], 38.4 nM; under setting [2], 185 nM.

“UAAAAGCUAGGAUAUACAUGAGGAUCACCCAUGUCAACCACACGGAUGCGCCGAGCAUGUAGAAGGAGCACCGG”: the “apparent Kd” value under setting [1] was 18.2 nM and the “apparent Kd” value under setting [2] is 24.1 nM.

With “UCAGGUCGGGAAGGAUAUCGGCCGCGAAGAGCUCGAGAAGGUCCCGACAUGAGGAUCACCCAUGUUGAAGGGUCCUAACGUGCC”, the “apparent Kd” value was determined as 158 nM under setting [1] and 93.4 nM under setting [2].

On to “UGAGCCUCGUGAGGAUAUACAUGAGGAUCACCCAUGUAAAUGGAAUAACGGAGGAAACUCCGAAUGUAGAAGGCACGAGGCUCA”, for which the “apparent Kd” value was determined as 81.3 nM under setting [1] and 840 nM under setting [2].

Take “AAUAACAGAGGAUAUACUAUUUUAUGUGUUUAUUGUUUUGAACAUGAGGAUCACCCAUGUAGAAGGCUGAAUGA”: the “apparent Kd” value under setting [1] came to 29.9 nM and the “apparent Kd” value under setting [2] is 35.8 nM.

With “GCCGAAAGUGUGAGGAUAUACCUAUGGAUACAUAGGUAGAAGGCACAUGAGGAUCACCCAUGUCCAAUAACGGC”, the “apparent Kd” value is 205 nM under setting [1] and 647 nM under setting [2].

For “ACCGUUGAAGCAGGAUAUUACAGCGCCAGCGUGUAAGAAGGGCUUCAACAUGAGGAUCACCCAUGUUGGAGUACCUCAAAAGUG”, the “apparent Kd” value is, setting by setting: under setting [1], 5.14 nM; under setting [2], 31.4 nM.

For the sequence “CCUCAGUAAGGAUAUCAGCUUAAGGAGGUGGUAAAGAGAGCUGAGAAGGUACAUGAGGAUCACCCAUGUUAAAA”, the “apparent Kd” value stood at 91.1 nM under setting [1] and 227 nM under setting [2].

As to “GGGUACAUCGGAGGAUAUCAUGUAAAUACAUGAGGAUCACCCAUGUCAAUGGAGACAUCGGAGAUUGAGAAGGCCGAUGUACCG”, the “apparent Kd” value under setting [3] amounted to 86.1 nM and the “apparent Kd” value under setting [4] was determined as 340 nM.

In the case of “UUAUCUUGUCAAGGAUAUGUAGUAUUGAUCUGAAAACAUGAGGAUCACCCAUGUAUAUGGUGGGAACAGAAGGUGAAUGUUGAA”, the “apparent Kd” value reads like this: under setting [1], 823 nM; under setting [2], 727 nM.

Turning to “GCGGGAUGAGUCGUUGGUUCACAUGAGGAUCACCCAUGUAGGGAGGAUAUACAUCUGGUCCCGGAGUAGAAGGCCCUACAUCGG”, the “apparent Kd” value is, setting by setting: under setting [1], 163 nM; under setting [2], 107 nM.

For the sequence “UUUUUACAUGAGGAUCACCCAUGUCAGGAUAUCCUUAUAUUUUAUUAUUUUAUUUUUUGGAGAAGGGACUAUUA”, the “apparent Kd” value was determined as 367 nM under setting [1] and 225 nM under setting [2].

As for “CCCGACUAGAAGUCGAUACGGAGGAGAAGGCGCCUCCUGGGUCCACAUGAGGAUCACCCAUGUGGCGAGGAUAUCCUCAGUUUU”, the “apparent Kd” value reads like this: under setting [1], 10.9 nM; under setting [2], 96.6 nM.

Regarding “UGGCUGAGUCGAGGAUAUGAUCUUCAUAUAUAUACAUGAGGAUCACCCAUGUAUAAUUACAUGGAUCAGAAGGCGACUCAGCCA”, the “apparent Kd” value is 31.6 nM under setting [3] and 11.5 nM under setting [4].

Regarding “UUCAUGUGAGGAUAUGCGGCGGCAGGUGGGCCUGUCGCUGAGCAGAAGGCACAUGAGGAUCACCCAUGUGCUCC”, the “apparent Kd” value under setting [1] is 34.3 nM and the “apparent Kd” value under setting [2] came to 59.7 nM.

In the case of “GAUGGACAUGAGGAUCACCCAUGUAAGGAUAUUGAUUGUGGCUAUAAAUGGUUACGGUCGAGAAGGUACUCGUC”, the “apparent Kd” value is, setting by setting: under setting [1], 82.2 nM; under setting [2], 78.8 nM.

Turning to “UUAAAUCAUGUAGGAUAUGCAUGGCGAAGCUACGCAGAAGGACAUGAGGAUCACCCAUGUGCUAGCGACAGAGUACUGUUGCAA”, the “apparent Kd” value by setting is: under setting [1], 62.7 nM; under setting [2], 363 nM.

With “CCCUCACAUGAGGAUCACCCAUGUCAGGAUAUUCGAGGCGCAAAUGCGCCAAAUGCAGGAAGAAGGGACGUGCC”, the “apparent Kd” value was 15.4 nM under setting [1] and 25.7 nM under setting [2].

As for “CUUUUGUGAGGAUAUCUGUAGUAAAAAAAUAAAAUUACUACUGAGAAGGCACAUGAGGAUCACCCAUGUUCCUC”, the “apparent Kd” value under setting [1] was found to be 39.6 nM and the “apparent Kd” value under setting [2] worked out at 181 nM.

For “AAGAUGCGGGUAGGAUAUGGGAAUUAAUAAAGACCAGAAGGACUGGUCACACAACAUGAGGAUCACCCAUGUGUGUGUAGUGAA”, the “apparent Kd” value came out at 12.4 nM under setting [1] and 10.9 nM under setting [2].

As for “CACAGGGCAGGAUAUACGAACAUGUCGCCAGAUGUCAUGGUACAUGAGGAUCACCCAUGUAGAAGGGCGUUGAU”, the “apparent Kd” value is, setting by setting: under setting [1], 50.5 nM; under setting [2], 52.8 nM.

Regarding “AAUAACAGAGGAUAUACUAUUUUAUGUGUUUGUUAUUUUAAACAUGAGGAUCACCCAUGUAGAAGGCUGAAUAA”, the “apparent Kd” value under setting [1] came to 24.3 nM and the “apparent Kd” value under setting [2] is 22.1 nM.

As to “GAUCCACAUGAGGAUCACCCAUGUCAGGAUAUGAUACUAUGUACUUCGGUACAUAGUAUCAGAAGGGACAGAUC”, the “apparent Kd” value is, setting by setting: under setting [1], 168 nM; under setting [2], 108 nM.

“ACAGUUCUGCAAGGAUAUCGUCCUAGUUUGUUUCGAGAAGGUGCUUUAGUUUAUUCCUUUUGUUUACAUGAGGAUCACCCAUGU”: the “apparent Kd” value is 23.6 nM under setting [1] and 16.9 nM under setting [2].

Consider “AUUAAUCAGCAGGAUAUAAGUAUCUGAAGGUGGUUAGAAGGGCUGACAUGAGGAUCACCCAUGUGCUCUUCGUG”, for which the “apparent Kd” value is, setting by setting: under setting [1], 11.7 nM; under setting [2], 18.8 nM.

Regarding “AAAGUUGGUAGGCCCUCGGAACAUGAGGAUCACCCAUGUAAGGAGGAUAUGCCCGGUACCCGCUGGCAGAAGGCCUUAUAAUAA”, the “apparent Kd” value runs as follows: under setting [1], 10.5 nM; under setting [2], 61.6 nM.

On to “GCGAAGAACGAGAAGGCCACAACAUGAGGAUCACCCAUGUCGUGGAGUAUUGGAGGAUAUCGUUAGGCGUCUCAUGAGGACAUA”, for which the “apparent Kd” value is, setting by setting: under setting [1], 5.92 nM; under setting [2], 5.66 nM.

Turning to “UUAAAGGCAGGAUAUACAUUUUUUUUAUUAUCCUCAUUAUUACAUGAGGAUCACCCAUGUAGAAGGGCCAAAUU”, the “apparent Kd” value was 81.7 nM under setting [1] and 54.1 nM under setting [2].

For “GUAGUUAGUAGAGGAUAUUAAUAUGUGUAAUAUUGAGAAGGUUACAUGAGGAUCACCCAUGUGAUCAAUCACUGUUAAGGUUGC”, the “apparent Kd” value reads like this: under setting [1], 6.97 nM; under setting [2], 7.06 nM.

As for “AUGCUAUACGAAGGAUAUGGUUACAUGAGGAUCACCCAUGUUAUUCUUGUUUUCUUGUUUAUGUUCCAGAAGGUCGUAUAGCUA”, the “apparent Kd” value came out at 47.3 nM under setting [1] and 38.2 nM under setting [2].

Turning to “AAGAAGUAAGGAUAUGCAUGGCGGGACUUGCGUCGUGGCGUGCAGAAGGUACAUGAGGAUCACCCAUGUAAAGA”, the “apparent Kd” value reads like this: under setting [1], 27.2 nM; under setting [2], 15.4 nM.

Turning to “GCAAAGCCUGACAUGAGGAUCACCCAUGUUAGAUUGUUAUGUCAGGAUAUUGUCUAGAAACUAGACAAGAAGGGAUGCUUUGCA”, the “apparent Kd” value was found to be 463 nM under setting [3] and 27.3 nM under setting [4].

Take “GUGUACAUAUCAGGAUAUCUAUUUCCUACAUGAGGAUCACCCAUGUAGAUGAUCACCCAUGUAAAGGAGAAGGGAUAUGUAUAC”: the “apparent Kd” value runs as follows: under setting [3], 384 nM; under setting [4], 222 nM.

As to “GUCAGCUCGUGAGGAUAUACAACACUGCUUCGGCAGUGUAUUAAGAUCACAUGAGGAUCACCCAUGUAGAAGGCACGCGCUGAU”, the “apparent Kd” value under setting [1] stood at 12.9 nM and the “apparent Kd” value under setting [2] came to 292 nM.

In the case of “UUCAGCGAUCAAGGAUAUCUAUAAACAUGCGGACAUGAGGAUCACCCAUGUUGAUCACCCAUGUGGGAGAAGGUGAACAUGAGG”, the “apparent Kd” value under setting [3] is 174 nM and the “apparent Kd” value under setting [4] was determined as 72.9 nM.

For the sequence “AACAGCUCGUCAGGAUAUACAACACUGCUUCGGCAGAAUGAUAAGAUAACAUGAGGAUCACCCAUGUAGAAGGGACGAGCUGAA”, the “apparent Kd” value turned out to be 6.01 nM under setting [1] and 8.32 nM under setting [2].

Take “GGACGUCACAUUUACAUGAGGAUCACCCAUGUCAAAAGACAUGAGGAUAUGGAUGCGAAACGCAUCCAGAAGGCAUGGACGUCC”: the “apparent Kd” value is 286 nM under setting [3] and 27.8 nM under setting [4].

For the sequence “CAUCAGGUACGAGGAUAUCCGCGAUCUCUUCGAGGAGAAGGCGUACAUGAGGAUCACCCAUGUGGGCGAGGCAGACGAAGUCUG”, the “apparent Kd” value runs as follows: under setting [1], 96.3 nM; under setting [2], 60.9 nM.

“GCUGCAUAGGCAGGAUAUGCAACAAUUAGAAUAAAAUAUAACUAAUUGACAUGAGGAUCACCCAUGUAGAAGGGCCUGUGCAGU”: the “apparent Kd” value by setting is: under setting [1], 21.1 nM; under setting [2], 19.6 nM.

For the sequence “GGUGGACAUGAGGAUCACCCAUGUGAGGAUAUCGGCUAUCUUGUCGCUGUCGGUUGCUCGAGAAGGCACAUUGU”, the “apparent Kd” value is 78.8 nM under setting [1] and 128 nM under setting [2].

As to “CCUCCUGCAAAGGAUAUCGCGCGGUGACGCUGUCGAGAAGGUUGUACAUGAGGAUCACCCAUGUGGUAUAAGAU”, the “apparent Kd” value runs as follows: under setting [1], 202 nM; under setting [2], 472 nM.

For the sequence “UCGAGCAGGGAAUGGACGCUGAAGUAGGAUAUCCGCGUGGCCGUCCACAUGAGGAUCACCCAUGUGGAGAAGGGCUACAGCGAA”, the “apparent Kd” value turned out to be 5.5 nM under setting [1] and 5.63 nM under setting [2].

For “CUUUAUCACUAUACAUGAGGAUCACCCAUGUUAUCAUCAUGAGAGGAUAUCGUAUUUGGAUUUUUCGAGAAGGCUCUUUUGUAU”, the “apparent Kd” value came to 108 nM under setting [3] and 77.1 nM under setting [4].

As for “AUCGAGUAAGGAUAUACAUGAGGAUCACCCAUGUCCGUGAGGUAAGUUUGUGUCCGGCGUAGAAGGUACUGCAU”, the “apparent Kd” value runs as follows: under setting [1], 52.1 nM; under setting [2], 121 nM.

With “AAUAACAGAGGAUAUACUGUUUUAUGUGUUUGUUAUUUUGAACAUGAGGAUCACCCAUGUAGAAGGCUGAUUGA”, the “apparent Kd” value under setting [1] turned out to be 50 nM and the “apparent Kd” value under setting [2] stood at 44.9 nM.

For the sequence “GGGCUCGGUGUGAGGAUAUUGGGUCUGAAAGGGCUCGAGAAGGCACAUGAGGAUCACCCAUGUAAGCUGGGUCU”, the “apparent Kd” value was determined as 42.7 nM under setting [1] and 37.3 nM under setting [2].

On to “GAUUUGUGAGGAUAUACAUGAGGAUCACCCAUGUGUGUCCAUACGCGUGAGUCUUCGUGUAGAAGGCGCGGGUC”, for which the “apparent Kd” value under setting [1] was 15.5 nM and the “apparent Kd” value under setting [2] amounted to 15.9 nM.

On to “GCCUUAUCCGUCAGGAUAUACAGUUGUUAGUUGUUGUAGAAGGGACAUGAGGAUCACCCAUGUACAUUACAUUG”, for which the “apparent Kd” value under setting [1] is 21.2 nM and the “apparent Kd” value under setting [2] came to 22.6 nM.
